Data published in ChEMBL document CHEMBL1629492 (Eur J Med Chem, 2010).

How the values were obtained:
[1] = target: T1, Alpha-1B adrenergic receptor (Homo sapiens, UniProt P35368); assay: Displacement of [3H]prazosin from human Alpha-1B adrenoceptor expressed in CHO cells; type: cell-based
T1 sequence (P35368 whole entry): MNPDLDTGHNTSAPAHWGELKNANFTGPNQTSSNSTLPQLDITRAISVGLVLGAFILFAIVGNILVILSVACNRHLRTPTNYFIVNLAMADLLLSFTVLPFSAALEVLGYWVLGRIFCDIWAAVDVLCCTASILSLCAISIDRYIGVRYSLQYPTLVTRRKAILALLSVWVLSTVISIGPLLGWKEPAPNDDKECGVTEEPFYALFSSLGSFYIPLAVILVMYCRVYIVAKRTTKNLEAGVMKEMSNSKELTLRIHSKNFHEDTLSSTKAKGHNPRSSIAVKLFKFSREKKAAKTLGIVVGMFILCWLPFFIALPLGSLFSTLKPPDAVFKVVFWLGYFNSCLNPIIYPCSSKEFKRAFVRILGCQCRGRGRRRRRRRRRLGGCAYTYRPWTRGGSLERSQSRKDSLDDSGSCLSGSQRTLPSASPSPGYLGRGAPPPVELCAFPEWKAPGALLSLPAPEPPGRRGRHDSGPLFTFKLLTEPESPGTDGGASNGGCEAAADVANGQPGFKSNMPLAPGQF
In short: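 Membranes ([…], as printed) from CHO cells stably expressing the cloned human α1b subtype were incubated with 0.1–0.4 nM [³H]prazosin and competitor (1 pM up to the top concentration) in 50 mM Tris-HCl, pH 7.4, for 30 min at 25 °C. Non-specific binding was defined with phentolamine, and incubations ended by filtration. Ki was derived from IC50 by Cheng–Prusoff. Reported as pKi from 2–3 triplicate experiments.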

[2] = target: T2, Alpha-1D adrenergic receptor (Homo sapiens, UniProt P25100); assay: Displacement of [3H]prazosin from human Alpha-1D adrenoceptor expressed in CHO cells; type: cell-based
T2 sequence (P25100 whole entry): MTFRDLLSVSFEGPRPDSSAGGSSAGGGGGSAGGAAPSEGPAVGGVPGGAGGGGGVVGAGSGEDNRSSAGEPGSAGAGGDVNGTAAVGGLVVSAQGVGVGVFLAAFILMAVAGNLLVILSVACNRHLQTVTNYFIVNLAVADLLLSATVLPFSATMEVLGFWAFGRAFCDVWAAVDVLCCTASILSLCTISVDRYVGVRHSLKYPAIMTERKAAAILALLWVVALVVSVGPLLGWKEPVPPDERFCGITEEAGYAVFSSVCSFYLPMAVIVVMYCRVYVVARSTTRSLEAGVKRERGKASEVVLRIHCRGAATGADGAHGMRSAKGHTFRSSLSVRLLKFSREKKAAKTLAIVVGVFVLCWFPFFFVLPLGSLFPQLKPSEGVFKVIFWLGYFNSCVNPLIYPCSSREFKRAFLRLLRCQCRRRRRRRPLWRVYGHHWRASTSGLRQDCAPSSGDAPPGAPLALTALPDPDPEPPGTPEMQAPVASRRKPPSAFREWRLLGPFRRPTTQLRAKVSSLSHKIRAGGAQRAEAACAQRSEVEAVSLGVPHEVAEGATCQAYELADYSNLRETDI
In short: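 Membranes ([…], as printed) from CHO cells stably expressing the cloned human α1d subtype were incubated with 0.1–0.4 nM [³H]prazosin and competing drug (1 pM upward) in 50 mM Tris-HCl, pH 7.4, for 30 min at 25 °C. Phentolamine defined non-specific binding. IC50 was converted to Ki by Cheng–Prusoff. Reported as pKi from 2–3 triplicate experiments.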

[3] = target: T3, Alpha-1A adrenergic receptor (Rattus norvegicus) (UniProt P43140); assay: Antagonist activity at alpha1A adrenoceptor in Wistar rat vas deferens assessed as noradrenaline induced contractions after 30 mins; type: functional, tissue-based
T3 sequence (whole entry): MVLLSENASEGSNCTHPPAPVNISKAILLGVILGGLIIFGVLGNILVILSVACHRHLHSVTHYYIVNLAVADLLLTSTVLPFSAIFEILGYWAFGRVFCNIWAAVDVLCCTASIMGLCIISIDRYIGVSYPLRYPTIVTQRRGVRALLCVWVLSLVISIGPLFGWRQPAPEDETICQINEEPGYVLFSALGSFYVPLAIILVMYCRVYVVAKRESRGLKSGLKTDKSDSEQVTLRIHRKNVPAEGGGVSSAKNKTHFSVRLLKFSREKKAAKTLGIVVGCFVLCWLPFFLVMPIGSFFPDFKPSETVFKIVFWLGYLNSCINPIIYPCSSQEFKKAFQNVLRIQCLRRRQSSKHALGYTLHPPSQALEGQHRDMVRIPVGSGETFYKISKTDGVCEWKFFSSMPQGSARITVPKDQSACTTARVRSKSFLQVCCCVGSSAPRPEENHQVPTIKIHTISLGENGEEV
In short: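 Prostatic portions (2 cm) of vas deferens from male Wistar rats (275–300 g) were held under 0.35 g tension in Tyrode solution at 37 °C with cocaine present. Tissues were equilibrated 45 min, primed twice with noradrenaline, then given a cumulative isotonic noradrenaline curve.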

[4] = target: T4, Alpha-1B adrenergic receptor (Rattus norvegicus) (UniProt P15823); assay: Antagonist activity at Alpha-1B adrenoceptor in Wistar rat spleen assessed as phenylephrine induced contractions after 30 mins; type: functional, tissue-based
T4 sequence (whole entry): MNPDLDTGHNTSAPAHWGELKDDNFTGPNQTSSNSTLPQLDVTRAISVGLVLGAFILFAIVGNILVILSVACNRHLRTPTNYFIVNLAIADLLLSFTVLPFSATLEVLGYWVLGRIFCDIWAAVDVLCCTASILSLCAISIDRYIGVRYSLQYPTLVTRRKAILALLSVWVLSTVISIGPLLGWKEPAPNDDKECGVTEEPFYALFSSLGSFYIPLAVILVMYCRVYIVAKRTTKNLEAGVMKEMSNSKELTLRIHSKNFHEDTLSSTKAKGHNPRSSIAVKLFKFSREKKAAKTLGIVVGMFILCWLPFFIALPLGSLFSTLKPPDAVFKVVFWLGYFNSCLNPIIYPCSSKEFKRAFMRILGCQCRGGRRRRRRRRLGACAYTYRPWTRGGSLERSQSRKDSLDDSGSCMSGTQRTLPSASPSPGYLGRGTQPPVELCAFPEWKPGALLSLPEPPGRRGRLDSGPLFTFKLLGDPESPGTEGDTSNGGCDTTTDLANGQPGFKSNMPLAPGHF
In short: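 Spleen strips from male Wistar rats (275–300 g) were set up in a 20 mL bath of physiological salt solution (pH 7.4, 37 °C, 95% O2/5% CO2) under 1 g tension and equilibrated 2 h. Two cumulative phenylephrine curves were run, each followed by 30 min washing, then 30 min incubation with vehicle or antagonist before a third curve. Values are Schild pA2, or pKB where slopes were nonparallel; 4–6 experiments.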

[5] = target: T5, Alpha-1D adrenergic receptor (Rattus norvegicus) (UniProt P23944); settings: Wistar, Thoracic aorta
T5 sequence (whole entry): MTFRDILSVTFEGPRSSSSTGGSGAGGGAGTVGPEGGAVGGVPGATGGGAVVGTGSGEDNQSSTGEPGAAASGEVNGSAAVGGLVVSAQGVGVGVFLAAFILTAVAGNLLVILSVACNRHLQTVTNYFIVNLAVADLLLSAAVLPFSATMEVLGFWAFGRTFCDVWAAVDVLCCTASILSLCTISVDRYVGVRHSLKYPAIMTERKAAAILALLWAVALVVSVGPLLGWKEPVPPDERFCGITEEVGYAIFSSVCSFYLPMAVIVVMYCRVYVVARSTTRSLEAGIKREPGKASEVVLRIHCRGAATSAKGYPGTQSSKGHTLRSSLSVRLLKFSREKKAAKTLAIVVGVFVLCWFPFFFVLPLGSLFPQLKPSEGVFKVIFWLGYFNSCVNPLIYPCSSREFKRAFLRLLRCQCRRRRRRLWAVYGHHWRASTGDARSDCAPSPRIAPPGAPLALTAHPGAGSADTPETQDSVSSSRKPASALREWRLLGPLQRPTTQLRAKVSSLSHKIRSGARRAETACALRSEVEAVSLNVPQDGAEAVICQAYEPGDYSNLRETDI

Question: With `CCOc1ccccc1OCCN[C@H](C)Cc1ccc(OC)c(S(N)(=O)=O)c1` [TAMSULOSIN] as the molecule, how does the Ki [1] read?
Answer: 0.631 nM

Question: What about the Ki [2] of the same molecule?
Answer: 0.1 nM

Question: And the pKb [3]?
Answer: 9.46

Question: What about the pKb [4] of the same molecule?
Answer: 9.3

Question: And the pKb [5]?
Answer: 10
